NR2E3 ag-1: agonists of human NR2E3 nuclear receptor | CHO-S Gal4-NCOR/VP16-NR2E3 two-hybrid, luciferase | inhibition of corepressor binding, % at 3.98 µM | actives 0.35% (n = 360,000) | AID 602229;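 active = inhibition above the mean of all tested compounds plus 3 SD, cut at about 70% in these data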;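 also: 0% = DMSO with NR2E3 transfected cells and 100% = cells lacking NR2E3 construct; higher means lower luciferase signal from less NR2E3 corepressor binding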
Target sequence (Q9Y5X4 whole entry, looked up, the tested form may be a part): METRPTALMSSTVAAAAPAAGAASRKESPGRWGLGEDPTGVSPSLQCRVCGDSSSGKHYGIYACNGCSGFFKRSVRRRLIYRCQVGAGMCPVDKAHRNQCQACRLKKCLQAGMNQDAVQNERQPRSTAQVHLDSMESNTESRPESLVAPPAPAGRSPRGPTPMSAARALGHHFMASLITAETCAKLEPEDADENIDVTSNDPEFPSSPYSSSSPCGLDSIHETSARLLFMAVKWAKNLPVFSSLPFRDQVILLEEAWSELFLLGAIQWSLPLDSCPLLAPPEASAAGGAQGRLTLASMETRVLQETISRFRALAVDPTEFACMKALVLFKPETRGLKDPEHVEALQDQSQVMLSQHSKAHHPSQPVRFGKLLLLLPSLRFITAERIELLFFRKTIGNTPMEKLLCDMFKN
NR2E3 ag-2: activates human photoreceptor nuclear receptor NR2E3 | Q9Y5X4 | GST-NR2E3/biotin-RetCOR TR-FRET, 1536-well | inhibition of corepressor binding, % at 4.78 µM | actives 0.12% (n = 320,000);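 active = percent inhibition above the cutoff of mean plus 3 SD of all tested compounds, set per screening campaign, cut at about 20% in these data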;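 also: 0% = DMSO wells and 100% = biotin wells as full block of FRET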
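Material: NR2E3–RetCOR corepressor complex | Quantity: 1.35 nM GST-tagged NR2E3 final | Schedule: 5 h at 4 °C | Replication: Singlicate compound wells | Reagent: RetCOR corepressor, biotinylated, 7 nM | Controls: Biotin wells as high control, 0.6% DMSO wells as low control | Signal: TR-FRET, Eu(K)-anti-GST donor, streptavidin-D2 acceptor, ex 340, em 617/671 nm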
TROY NFkB inh: inhibitors of TROY-dependent NF-kB signaling. AID 1347056. inhibition, % at 10 µM. Q293 LMP1-TROYcd NF-kB luciferase reporter, 4 h. actives 0.98% (n = 360,000);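 active = compounds whose plate-normalised and pattern-corrected inhibition of the luciferase reporter signal at the single screening dose is 50% or more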
HIF act: HIF pathway transcriptional activation. actives 0.32% (n = 300,000). U2OS HRE-luciferase reporter, luminescence; normalized: DMSO 0%, desferrioxamine 100%. activation, % at 7.5 µM (by protocol);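 active = mean activation of at least 10% of the iron chelator positive control signal, with at least half of replicates also reaching 10%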
EBV LMP1 NFkB: reduces LMP1-driven NF-kappaB luciferase signal. LMP1-induced NF-kappaB luciferase reporter cells, luminescence. actives 0.69% (n = 350,000). inhibition, % at 12.5 µM; in the data active = inhibition above about 41%;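 also: 0% = neutral control wells and 100% = reference inhibitor control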
NR2E3 ag conf: NR2E3 agonism confirmed in two-hybrid assay; shares compounds with NR2E3 ag-1; CHO-S mammalian two-hybrid NR2E3-NCOR, luciferase luminescence; inhibition, % at 3.98 µM; actives 51% (n = 2,300);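 active = average inhibition above a cutoff equal to the mean inhibition of all tested compounds plus one SD, cut at about 70% in these data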;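 also: 0% = DMSO in NR2E3 cells and 100% = DMSO in cells lacking NR2E3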
VP16 counter: reduces GAL4-VP16 reporter signal in NR2E3 counterscreen. actives 29% (n = 2,300). CHO-S GAL4-VP16 luciferase reporter, luminescence. AID 624379. shares compounds with NR2E3 ag-1. inhibition, % at 3.98 µM;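 active = mean inhibition above a cutoff equal to the average over all tested compounds plus one standard deviation, cut at about 70% in these data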;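 also: luciferase from a UAS reporter driven by GAL4-VP16 transactivation; 0% = DMSO with VP16-transfected cells and 100% = DMSO with cells lacking VP16; higher means less reporter light so more repression of VP16 activity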
Numbers without * were called inactive; . = no result given. The list is not random: actives were taken first. Their share in the collection is about 2%.

SMILES	NR2E3 ag-1	NR2E3 ag-2	TROY NFkB inh	HIF act	EBV LMP1 NFkB	NR2E3 ag conf	VP16 counter
O=C(NCCNC(=O)c1ccco1)c1ccc(F)cc1	-6	1	22	0	-2	.	.
Cc1ccc2c(c1)[nH]c1c(N3CCN(Cc4ccccc4)CC3)ncnc12	59	-1	68*	-1	22	86*	74*
COc1ccccc1CNC(=O)C(C)n1cccc1C(=O)c1ccccc1 (stereo not drawn)	-7	3	-7	0	-6	.	.
O=C(Nc1cccc(NC(=O)c2c(F)cccc2F)n1)c1c(F)cccc1F	60	-3	-4	-7	-3	79*	1
Cc1cccc(C)c1NC(=O)CSc1nnc(-c2ccco2)n1N	1	2	20	0	-7	.	.
CCN(CC(=O)Nc1cccc(OC)c1)c1ncnc2sc(C)c(C)c12	71*	-1	24	0	13	88*	71*
COc1cc(NC(=O)CCN2CCN(c3ccccc3OC)CC2)cc(OC)c1	-10	.	3	.	9	.	.
COc1cnc(-c2ccccn2)nc1Oc1c(C)cccc1C	57	0	6	-1	6	28	-6
CC1=Nc2ccccc2/C1=C/c1sc(=N)n(-c2nccs2)c1O	76*	3	74*	0	29	67	31
Cc1ccccc1Nc1c(-c2ccccn2)nc2ccccn12	76*	-2	29	13*	-2	35	2
CSc1ccc(CN(C)C(=O)c2ccc(S(=O)(=O)Nc3ccccc3)cc2)cc1	51	-3	-14	-8	1	-5	13
Cc1ccc(S(=O)(=O)c2cc3cc(Br)ccc3oc2=O)cc1	10	-4	-16	0	-5	.	.
CC(C)Cn1c(N)c(C(=O)COC(=O)CC23CC4CC(CC(C4)C2)C3)c(=O)n(C)c1=O	94*	3	59*	1	13	93*	76*
Cc1[nH]c2c(ccc3cccnc32)c1C	-15	0	-45	1	-4	.	.
CCC(C)NS(=O)(=O)c1ccc(S(=O)(=O)N2CCCC3(CCCCC3)C2)cc1 (stereo not drawn)	85*	-5	24	0	17	89*	73*
N#CC(C(=S)Nc1ccccc1)c1nc2ccccc2[nH]1 (stereo not drawn)	78*	3	-10	2	-1	-12	-15
CCN(CC)c1ccc2cc(S(=O)(=O)c3ccc(Cl)cc3)c(=O)oc2c1	-10	3	-8	.	-4	.	.
O=c1[nH]c(COc2ccccc2)nc2ccccc12	-55	-5	-15	2	-7	.	.
CC(OC(=O)[C@@H](NC(=O)OCc1ccccc1)C(C)C)C(=O)Nc1ccc(N2CCOCC2)cc1 (stereo partly drawn)	-17	.	1	.	4	.	.
Cc1cc(C)c(C(=O)NC2CC(C)(C)Cc3c2cnn3-c2ccccc2)o1 (stereo not drawn)	-22	-1	-3	0	-2	.	.
Cc1nn(-c2ccccc2)c(C)c1C(=O)OC(C)C(=O)NC1CCCCC1 (stereo not drawn)	16	.	20	.	17	.	.
S=C(Nc1ccc(Br)cc1)Nc1ccc2c(c1)OCCO2	50	2	-6	1	-26	-85	-79
COc1ccc(Nc2nc(S(=O)(=O)c3ccc(C)cc3)c(Cl)s2)cc1	-12	0	37	0	-13	.	.
CN(C(=O)CSc1cc(C(=O)c2nccn2C)c2ccccc2n1)c1ccccc1	81*	-1	-67	0	-3	78*	61
O=C(CNC(=S)NC(=O)c1ccco1)c1ccccc1	-49	-4	-11	-24	-15	.	.
SMILES	NR2E3 ag-1	NR2E3 ag-2	TROY NFkB inh	HIF act	EBV LMP1 NFkB	NR2E3 ag conf	VP16 counter
COc1ccc(CCNC(=O)COC(=O)CCC(=O)c2cccs2)cc1OC	14	.	8	.	5	.	.
Cc1cccc(C(=O)OCC(=O)c2c(N)n(CC(C)C)c(=O)n(C)c2=O)c1[N+](=O)[O-]	50	0	24	0	31	40	45
Cc1oc(-c2ccccc2Cl)nc1CS(=O)CC(=O)NCCCN1CC(C)CC(C)C1 (stereo not drawn)	-34	-5	-14	0	-3	.	.
N#CCCCc1cc2ccccc2cn1	5	.	-17	.	14	.	.
O=c1c2ccccc2sn1-c1ccc(Cl)cc1	55	.	4	.	-15	-47	-122
O=c1oc2ccccc2c(O)c1Sc1c(O)c2ccccc2oc1=O	-6	.	15	.	2	.	.
Nc1ccc(Br)cc1-c1nc2ccccc2[nH]c1=O	62	1	-47	3	-3	91*	77*
CCN(CC(=O)NCc1ccc(Cl)cc1)C(=O)c1ccc2cc(OC)ccc2c1	51	8	9	0	5	28	61
CCOC(=O)[C@]12CCC=C1N(Cc1cccc3ccccc13)C(=O)[C@H](CC(=O)NCC1CCCCC1)C2	9	.	-5	.	.	.	.
CCN(CC)S(=O)(=O)c1ccc(NC(=O)c2cc(-c3cccs3)nc3ccccc23)cc1	-9	-2	-3	-1	0	.	.
Cc1ccc(NC(=O)c2ccccc2NS(=O)(=O)c2ccc(Cl)s2)cc1S(=O)(=O)N1CCOCC1	90*	2	52*	0	-2	99*	78*
COC(=O)c1c(C)[nH]c(C(=O)C(C)OC(=O)C2CC(=O)N(CCc3ccccc3)C2)c1C (stereo not drawn)	0	-2	-7	.	3	.	.
COc1ccccc1S(=O)(=O)N(C)C[C@H]1Oc2cc(C#CCC3CCCC3)ccc2S(=O)(=O)N([C@H](C)CO)C[C@H]1C	16	.	-3	.	-7	.	.
COc1cccc(NC(=O)COc2ncnc3sc(C)c(C)c23)c1	2	-2	-1	-1	-4	.	.
Cc1ccc(CN2CC(C(=O)Nc3ncc(C)s3)CC2=O)cc1 (stereo not drawn)	83*	.	18	.	-9	83*	17
COc1ccc(-n2nnnc2S(=O)(=O)Cc2ccc(C(=O)O)cc2)cc1	-8	4	20	-1	27	.	.
COc1ccc(-n2c(C)cc(C(=O)COC(=O)c3ccc(O)cc3O)c2C)cc1	59	0	23	.	17	89*	49
Cc1ccc(CN2CCCN(C)CC2)c(C)c1	-11	-6	1	0	6	.	.
CSC[C@H]1CN(c2ccc(Br)cc2)C(=O)[C@@H]1CC(=O)Nc1ccccc1	-20	.	-5	.	1	.	.
Cc1cccn2c(Nc3ccccc3)c(-c3ccccn3)nc12	82*	-2	-17	0	4	3	9
CC(C)C(=O)NCCc1nc(-c2ccc(Cl)cc2)no1	-15	-1	-43	1	-13	.	.
O=S(=O)(c1cc(Cl)ccc1Cl)N1CCC2(CC1)OCCO2	-12	-1	15	0	-19	.	.

Bioassay records: PubChem, several laboratories
